Experimental findings from ChEMBL document CHEMBL4257478, “Design, synthesis and evaluation of (R)-3-(7-(methyl(7H-pyrrolo[2,3-d]pyrimidin-4-yl)amino)-5-azaspiro[2.4]heptan-5-yl)-3-oxopropanenitrile as a JAK1-selective inhibitor” (Medchemcomm, 2018) are described below.

Data set [1] concerns the target CYP2C9 (Homo sapiens, UniProt P11712). Kind of data set: Inhibition of CYP2C9 in human liver microsomes assessed as remaining activity at 10 uM using tolbutamide as substrate preincubated for 5 mins followed by addition of NADPH regenerating system and measured after 15 mins by LC-MS/MS analysis relative to control. The format is ADME. The following applies: probe tolbutamide, read-out: Activity. In outline:
(§1)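 Human liver microsomes (0.25 mg/mL) in 0.1 M phosphate buffer with test article at 0 or 10 μM and substrate cocktail, preincubated 5 min at 37 °C. Cocktail A: phenacetin 50 μM, coumarin 2.5 μM, S-mephenytoin 100 μM, dextromethorphan 5 μM, midazolam 2.5 μM. Cocktail B: bupropion 50 μM, amodiaquine 2.5 μM, tolbutamide 100 μM, chlorzoxazone 50 μM. NADPH system added, then 15 min at 37 °C; acetonitrile quench, LC-MS/MS.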
A general note: Liver microsomes are vesicles of endoplasmic reticulum, rich in cytochrome P450 enzymes.

Data set [2] in a line: Metabolic stability in human plasma assessed as parent compound remaining at 10 uM after 120 mins by LC-MS/MS method. The following applies: read-out: Stability. The format is ADME, cell-free. The method in brief: (§2)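 Human plasma spiked with test article at 10 μM and incubated at 37 °C for 0, 30 and 120 min. Acetonitrile with chlorpropamide internal standard added, sample centrifuged at 4 °C, supernatant analysed by LC-MS/MS; result given as percent remaining.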

Data set [3] can be described thus: Metabolic stability in mouse liver microsomes assessed as parent compound remaining at 1 uM preincubated for 5 mins followed by addition of NADPH regenerating system and measured after 30 mins by LC-MS/MS method. Type of data set: ADME, microsome. The following applies: read-out: Stability. In outline:
(§3)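 Liver microsomes (0.5 mg/mL; human, dog or mouse) in 0.1 M phosphate buffer with test article at 1 μM, preincubated 5 min at 37 °C. NADPH regenerating system added, then 30 min at 37 °C. Acetonitrile with chlorpropamide internal standard added, sample centrifuged, supernatant analysed by LC-MS/MS.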

Data set [4] is described as follows: Metabolic stability in human liver microsomes assessed as parent compound remaining at 1 uM preincubated for 5 mins followed by addition of NADPH regenerating system and measured after 30 mins by LC-MS/MS method. The format is ADME, microsome. The following applies: read-out: Stability. The method in brief:
as §3

Data set [5] is described as follows: Metabolic stability in rat plasma assessed as parent compound remaining at 10 uM after 30 mins by LC-MS/MS method. The format is ADME, cell-free. The following applies: read-out: Stability. The method in brief:
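Rat plasma spiked with test article at 10 μM and incubated at 37 °C, sampled at 0, 30 and 120 min. Acetonitrile containing chlorpropamide internal standard added, then vortexed and centrifuged at 4 °C; supernatant quantified by LC-MS/MS as % remaining. Procaine and diltiazem served as positive controls.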

Data set [6] is described as follows: Metabolic stability in dog liver microsomes assessed as parent compound remaining at 1 uM preincubated for 5 mins followed by addition of NADPH regenerating system and measured after 30 mins by LC-MS/MS method. The format is ADME, Canis lupus familiaris, microsome. The settings on record: read-out: Stability. The method in brief:
as §3

Data set [7] deals with CYP2C19 (Homo sapiens, UniProt P33261). Description: Inhibition of CYP2C19 in human liver microsomes assessed as remaining activity at 10 uM using S-mephenytoin as substrate preincubated for 5 mins followed by addition of NADPH regenerating system and measured after 15 mins by LC-MS/MS analysis relative to control. Type of data set: ADME. The following applies: probe S-mephenytoin, read-out: Activity. In outline:
as §1

The test system of data set [8] is Rattus norvegicus. Description: AUC (0 to t) in Sprague-Dawley rat at 5 mg/kg, iv after 0.08 to 24 hrs by LC-MS/MS method. The arrangement: time upper 24 hr, time lower 0.08 hr, dose 5 mg/kg, route intravenous. The settings on record: in vivo. The format is ADME, organism-based. In outline:
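Male Sprague Dawley rats, 7-8 weeks old, n=4 per group. IV dose 5 mg/kg free base in 10% ethanol/90% PEG400; oral dose 10 mg/kg as corn oil suspension after 16 h fast. Blood taken 0.08-24 h (IV) or 0.25-24 h (PO). Plasma diluted in acetonitrile with internal standard, analysed by LC-MS/MS, parameters by non-compartmental analysis.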

Data set [9] is described as follows: Metabolic stability in rat liver microsomes assessed as parent compound remaining at 1 uM preincubated for 5 mins followed by addition of NADPH regenerating system and measured after 30 mins by LC-MS/MS method. Type of data set: ADME, microsome. The following applies: read-out: Stability. The method in brief:
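Liver microsomes (0.5 mg/mL) in 0.1 M phosphate buffer with test article at 1 μM. Preincubated 5 min at 37 °C, then NADPH regeneration system added and incubated 30 min at 37 °C. Quenched with acetonitrile containing chlorpropamide internal standard and centrifuged; supernatant analysed by LC-MS/MS for % parent remaining. Verapamil served as positive control.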

A short description of data set [10]: Metabolic stability in human plasma assessed as parent compound remaining at 10 uM after 30 mins by LC-MS/MS method. The format is ADME, cell-free. The following applies: read-out: Stability. In outline:
as §2

Data set [11] addresses CYP2D6 (Homo sapiens, UniProt P10635). Kind of data set: Inhibition of CYP2D6 in human liver microsomes assessed as remaining activity at 10 uM using dextromethorphan as substrate preincubated for 5 mins followed by addition of NADPH regenerating system and measured after 15 mins by LC-MS/MS analysis relative to control. Type of data set: ADME. The following applies: probe dextromethorphan, read-out: Activity. In outline: as §1

The target of data set [12] is CYP3A4 (Homo sapiens, UniProt P08684). Description: Inhibition of CYP3A4 in human liver microsomes assessed as remaining activity at 10 uM using midazolam as substrate preincubated for 5 mins followed by addition of NADPH regenerating system and measured after 15 mins by LC-MS/MS analysis relative to control. The format is ADME. The settings on record: probe midazolam, read-out: Activity. The method in brief: as §1
Chain of CYP3A4 (P08684 whole entry): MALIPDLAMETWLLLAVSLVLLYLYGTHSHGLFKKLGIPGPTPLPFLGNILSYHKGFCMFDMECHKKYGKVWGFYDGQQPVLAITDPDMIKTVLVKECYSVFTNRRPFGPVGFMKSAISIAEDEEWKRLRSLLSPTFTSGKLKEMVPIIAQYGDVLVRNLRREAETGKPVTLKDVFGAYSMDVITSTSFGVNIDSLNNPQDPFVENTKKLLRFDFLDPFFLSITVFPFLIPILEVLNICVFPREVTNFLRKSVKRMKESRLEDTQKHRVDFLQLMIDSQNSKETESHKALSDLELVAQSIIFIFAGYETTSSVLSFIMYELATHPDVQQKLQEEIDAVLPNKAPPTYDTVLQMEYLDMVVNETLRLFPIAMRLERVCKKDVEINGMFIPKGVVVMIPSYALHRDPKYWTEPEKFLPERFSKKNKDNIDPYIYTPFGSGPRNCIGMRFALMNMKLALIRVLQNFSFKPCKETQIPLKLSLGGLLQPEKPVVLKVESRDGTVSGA

The nature of data set [13]: Oral bioavailability in Sprague-Dawley rat at 10 mg/kg after 0.25 to 24 hrs by LC-MS/MS method. The format is ADME, organism-based. The settings on record: in vivo. The method in brief:
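Male Sprague Dawley rats, 7–8 weeks old, n=4, fasted 16 h. Free base given at 10 mg/kg po as a corn oil suspension (5 mL/kg); a 5 mg/kg iv arm used 10% ethanol/90% PEG400. Plasma sampled 0.25–24 h, acetonitrile-precipitated with internal standard, and measured by LC-MS/MS. Parameters derived by non-compartmental analysis.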

The target in data set [14] is T1, CYP2C8 (Homo sapiens, UniProt P10632).
T1 sequence (P10632 whole entry): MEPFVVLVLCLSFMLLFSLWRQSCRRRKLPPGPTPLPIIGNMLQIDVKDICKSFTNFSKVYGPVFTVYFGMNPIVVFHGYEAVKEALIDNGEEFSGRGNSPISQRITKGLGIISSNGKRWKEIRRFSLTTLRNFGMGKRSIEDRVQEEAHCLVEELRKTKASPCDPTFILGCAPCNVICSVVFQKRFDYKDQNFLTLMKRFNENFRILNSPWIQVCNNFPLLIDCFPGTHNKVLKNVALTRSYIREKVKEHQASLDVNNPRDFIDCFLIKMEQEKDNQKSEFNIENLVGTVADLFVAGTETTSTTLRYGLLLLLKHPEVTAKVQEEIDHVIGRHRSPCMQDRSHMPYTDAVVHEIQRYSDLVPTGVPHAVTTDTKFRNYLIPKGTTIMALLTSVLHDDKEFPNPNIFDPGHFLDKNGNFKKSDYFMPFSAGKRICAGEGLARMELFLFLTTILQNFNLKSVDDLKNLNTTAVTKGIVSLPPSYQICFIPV
Description: Inhibition of CYP2C8 in human liver microsomes assessed as remaining activity at 10 uM preincubated for 5 mins followed by addition of NADPH regenerating system and measured after 15 mins by LC-MS/MS analysis relative to control. Type of data set: ADME. The settings on record: read-out: Activity.

Data set [15] is filed under the species Homo sapiens. Kind of data set: Selectivity index, ratio of IC50 for human JAK2 to IC50 for human JAK1. The method in brief: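 Kinase activity assays run as a commercial service at Km ATP; IC50 values fitted from concentration-response data; ratio of JAK2 to JAK1 IC50.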

A value given as a limit tells only on which side of the number the result lay.

Chain of CYP2D6 (P10635 whole entry): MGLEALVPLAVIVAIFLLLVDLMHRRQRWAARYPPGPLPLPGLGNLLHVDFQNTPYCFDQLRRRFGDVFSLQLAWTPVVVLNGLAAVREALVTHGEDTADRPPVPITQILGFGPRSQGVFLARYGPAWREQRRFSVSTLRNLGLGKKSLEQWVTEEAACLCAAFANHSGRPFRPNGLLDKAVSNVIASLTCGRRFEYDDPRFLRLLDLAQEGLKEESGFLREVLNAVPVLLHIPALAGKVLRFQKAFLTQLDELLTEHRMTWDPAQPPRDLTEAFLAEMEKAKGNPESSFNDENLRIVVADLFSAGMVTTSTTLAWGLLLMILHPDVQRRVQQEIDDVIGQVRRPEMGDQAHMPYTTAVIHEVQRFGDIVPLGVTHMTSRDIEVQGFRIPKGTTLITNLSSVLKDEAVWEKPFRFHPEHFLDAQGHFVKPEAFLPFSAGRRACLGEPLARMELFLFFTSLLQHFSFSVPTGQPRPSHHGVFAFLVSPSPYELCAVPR
Chain of CYP2C19 (P33261 whole entry): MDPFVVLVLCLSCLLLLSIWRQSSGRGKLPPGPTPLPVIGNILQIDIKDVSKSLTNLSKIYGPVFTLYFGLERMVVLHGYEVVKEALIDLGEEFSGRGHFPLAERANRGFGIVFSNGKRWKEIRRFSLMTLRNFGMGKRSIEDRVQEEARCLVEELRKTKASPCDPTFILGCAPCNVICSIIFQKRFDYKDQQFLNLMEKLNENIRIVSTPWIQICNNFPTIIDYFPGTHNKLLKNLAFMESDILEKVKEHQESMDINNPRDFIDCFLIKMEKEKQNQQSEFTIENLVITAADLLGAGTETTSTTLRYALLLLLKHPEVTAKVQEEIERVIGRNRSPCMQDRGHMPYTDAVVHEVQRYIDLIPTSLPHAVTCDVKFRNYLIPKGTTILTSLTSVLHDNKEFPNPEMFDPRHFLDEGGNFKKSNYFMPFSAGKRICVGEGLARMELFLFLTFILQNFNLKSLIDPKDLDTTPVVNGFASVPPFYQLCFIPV
Chain of CYP2C9 (P11712 whole entry): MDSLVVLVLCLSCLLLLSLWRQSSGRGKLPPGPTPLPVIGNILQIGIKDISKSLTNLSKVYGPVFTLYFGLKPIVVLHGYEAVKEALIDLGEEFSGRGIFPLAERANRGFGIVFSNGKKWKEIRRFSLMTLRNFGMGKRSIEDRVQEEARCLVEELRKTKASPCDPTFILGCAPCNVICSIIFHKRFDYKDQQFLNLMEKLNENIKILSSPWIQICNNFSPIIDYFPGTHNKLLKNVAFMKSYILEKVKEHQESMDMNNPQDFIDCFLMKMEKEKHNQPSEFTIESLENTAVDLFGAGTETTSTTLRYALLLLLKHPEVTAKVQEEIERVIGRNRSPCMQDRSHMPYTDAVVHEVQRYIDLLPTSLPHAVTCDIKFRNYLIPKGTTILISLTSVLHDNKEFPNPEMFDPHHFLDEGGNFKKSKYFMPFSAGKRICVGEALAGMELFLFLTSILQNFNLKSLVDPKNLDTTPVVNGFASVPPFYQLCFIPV

As to `CN(c1ncnc2[nH]ccc12)[C@H]1CN(C(=O)CC#N)CC12CC2`, the activity at 0.25 h, 10 µM in data set [1] was 84.4%; in [7], 66%; in data set [11], 91.6%; in data set [12] it was 89.7%; in [14] it was 81%. The remaining at 2 h, 10 µM in [2] is 98.5%. Also, the remaining at 0.5 h, 1 µM was determined as 84.9% in data set [3], 94.6% in data set [4], 99.9% in data set [6] and 84.8% in [9]. The remaining at 0.5 h, 10 µM in [5] came to 98.4%; in [10] it was 95%. Also, the AUCt in data set [8] was 900 ng·h/mL. The bioavailability in data set [13] was found to be 110%.
As to `CCS(=O)(=O)N1C[C@H](N(C)c2ncnc3[nH]ccc23)C2(CC2)C1`, the activity at 0.25 h, 10 µM was 90.7% in [1]; 93.8% in data set [7]; more than 100% in data set [11]; 95.4% in [12]; more than 100% in data set [14]. Further, the remaining at 2 h, 10 µM in [2] is more than 100%. For the same compound, the remaining at 0.5 h, 1 µM in data set [3] is 33.9%; in data set [4], 79.7%; in [6], 56.1%; in data set [9] it was 22.9%. Also, the remaining at 0.5 h, 10 µM in data set [5] and in data set [10] was more than 100% each time. Moreover, in data set [15], the Ratio IC50 amounted to 25.
`CN(c1ncnc2[nH]ccc12)[C@H]1CN(S(=O)(=O)c2cccc(C#N)c2)CC12CC2`: the activity at 0.25 h, 10 µM in data set [1] came to 50.4%; in data set [7], 55.8%; in data set [11] it was 90.3%; in data set [12], 33.2%; in data set [14], 66.2%. The remaining at 2 h, 10 µM in data set [2] was determined as 98.6%. The remaining at 0.5 h, 1 µM in data set [3] is 3.2%; in [4] it was 6%; in [6], 5.5%; in data set [9], 2.4%. Besides, the values for the remaining at 0.5 h, 10 µM in data set [5] and in data set [10] were more than 100% and 96.6%, respectively. Also, in data set [15], the Ratio IC50 was found to be 10.
